Source: PubChem BioAssay
Inconclusive results are not listed. Activity calls are given as the source filed them.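 How the source made its calls, unless noted: active means growth inhibition above 25% in both replicates, a cutoff set 3 SD above the mean; inconclusive means above 25% in only one replicate; inactive means the rest.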

Key:
[1] = OD615 S. cerevisiae growth inhibition, permissive medium, pilot counter-assay, permissive growth control for S. cerevisiae lifespan shortening project (AID 705); conditions: OD615, 24 h, at 10 µM, hits give high values
Method in brief: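 System: Engineered DeaD yeast | Buffer or medium: SC raffinose/galactose permissive medium | Incubation: Cells pre-grown 4 h, then 24 h compound exposure, 30 °C humidified | Measured by: Absorbance (optical density) at 615 nm | Read-out: Reduction in yeast growth (OD615)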

[2] = Restrictive medium S. cerevisiae growth inhibition, OD615, pilot screen of yeast lifespan reduction project, restrictive growth control (AID 706;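 active means growth inhibition above a set limit, 3 SD over mean compound inhibition, in both replicates, cut at about 43% in these data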;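 further: modified DeaD lifespan yeast strain shifted to restrictive glucose medium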); conditions: OD615, 48 h, at 10 µM, hits give high values
Method in brief: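 Material: modified S. cerevisiae; Medium: glucose-based CSMM-D restrictive medium; Compound dosing: one concentration, 10 µM final, 0.25% DMSO; Incubation: 48 h compound exposure at 30 °C; Measured by: OD615.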

[3] = viability gain of MRP-1-high H69AR cells under doxorubicin, pilot screen, MRP-1 activator project, CellTiter-Glo, duplicate (AID 807;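 active means viability increase at or above a cutoff of the median across tested compounds plus 3 SD, cut at about 8.5% in these data, passing the limit was not always enough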;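 further: compound pretreatment 18-22 h then 72 h combined with doxorubicin; 0% = doxorubicin alone and 100% = vehicle without doxorubicin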); conditions: H69AR viability with doxorubicin, CellTiter-Glo luminescence; at 10 µM; hits give high values
[4] = growth suppression of PTEN-deleted HCT116, pilot screen, cell-based, HCT116 clonal line, CellTiter-Glo (AID 824;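 active means viability at or below 27.92% in each of two runs, the all-compound median minus 4 SD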;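 further: 0% = 20 µM Hyamine control and 100% = vehicle cell control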); conditions: 60 h, at 10 µM, hits give low values
[5] = inhibitors of the yeast RAM network, pilot screen, dse1pr::URA3 reporter, 5-FOA selection (AID 869;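 active means inhibition over a set limit, the all-compound mean plus 3 SD, in both replicate runs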;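 further: 0% = DMSO wells with no growth and 100% = 10 µM 1-NA-PP1 with full growth; RAM network block rescues cells from 5-FOA so hits raise OD615 growth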); conditions: S. cerevisiae dse1pr::URA3 5-FOA growth, OD615, 2 d; at 10 µM; hits give high values; strain carries analog-sensitive mutant Cbk1 kinase
[6] = RAM signaling pathway blockade in yeast – S. cerevisiae, Pdr1DBD-CYC8 efflux-inhibited sensitized strain, primary screen (AID 1298;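 active means RAM network inhibition above 8.4% in each of two replicates, 3 SD over the compound average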;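 further: 0% = DMSO untreated cells without growth and 100% = 10 µM 1-NA-PP1 full growth; higher means more yeast growth rescued from 5-FOA killing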); conditions: S. cerevisiae cbk1-as DSE1-URA3 strain, 5-FOA growth OD615, 2 d; at 50 µM; hits give high values

CC1(C)CC(=O)C=C(Nc2cc(-c3ccccc3)[nH]n2)C1
inactive: growth inhibition [1] -9.89% | growth inhibition [2] 3.12% | viability increase [3] -6.97% | viability [4] 93.4% | inhibition [5] -0.355% | RAM network inhibition [6] 2.78%

CC(C)(Oc1ccc(Cl)cc1)C(=O)Nc1ncccn1
inactive: growth inhibition [1] -5.31% | growth inhibition [2] -3.56% | viability increase [3] -2.32% | viability [4] 101% | inhibition [5] 1.61% | RAM network inhibition [6] 2.05%

CCOC(=O)N1CCN(C(=O)CN(c2cccc(C(F)(F)F)c2)S(C)(=O)=O)CC1
inactive: growth inhibition [1] -9.57% | growth inhibition [2] -1.87% | viability increase [3] -4.09% | viability [4] 88.9% | inhibition [5] 0.905% | RAM network inhibition [6] 4.83%

COc1cc(C2CC(=O)C=C(O)C2)cc(OC)c1OC (stereo not given)
inactive: growth inhibition [1] -7.01% | growth inhibition [2] -6.56% | viability increase [3] 0.41% | viability [4] 99% | inhibition [5] 0.785% | RAM network inhibition [6] 5.78%

CC1=C(C(=O)N2CCOCC2)C(c2cc(C)cs2)NC(=O)N1 (stereo not given)
inactive: growth inhibition [1] -9.44% | growth inhibition [2] 2.88% | viability increase [3] -0.83% | viability [4] 101% | inhibition [5] 2.48% | RAM network inhibition [6] 3.08%

CCN1CCN(CCNC(=O)C2CCCN(Cc3nc(-c4cccc(Cl)c4)oc3C)C2)CC1 (stereo not given)
inactive: growth inhibition [1] -9.33% | growth inhibition [2] -13.1% | viability increase [3] -6.96% | viability [4] 35% | inhibition [5] -1.05% | RAM network inhibition [6] 0.71%

CC1=CCC(C(=O)O)C(C(=O)O)C1 (stereo not given)
inactive: growth inhibition [1] -2.08% | growth inhibition [2] -10.3% | viability increase [3] -2.04% | viability [4] 95.7% | inhibition [5] 1.69% | RAM network inhibition [6] 1.34%

O=C(COc1ccccc1)NCCSc1ccccc1
inactive: growth inhibition [1] -10.4% | growth inhibition [2] -5.4% | viability increase [3] -2.23% | viability [4] 97.5% | inhibition [5] 1.55% | RAM network inhibition [6] 0.83%

Cc1nc2ccccc2c(=O)n1CCCO
inactive: growth inhibition [1] -2.92% | growth inhibition [2] 0.055% | viability increase [3] -2.52% | viability [4] 96% | inhibition [5] 2.77% | RAM network inhibition [6] 3.03%

O=c1cc(NCc2ccco2)c2ccccc2o1
inactive: growth inhibition [1] -2.07% | growth inhibition [2] -3.13% | viability increase [3] -4.38% | viability [4] 96.7% | inhibition [5] 1.84% | RAM network inhibition [6] 1.33%

COc1ccccc1-n1c(SCC(=O)Nc2nnc(C)s2)nc2c(c1=O)SCC2
inactive: growth inhibition [1] -5.29% | growth inhibition [2] 3.71% | viability increase [3] -3.7% | viability [4] 80.6% | inhibition [5] 0.81% | RAM network inhibition [6] 3.59%

COCCNS(=O)(=O)c1ccc2c(c1)C(=O)c1cc(S(=O)(=O)NCCOC)ccc1-2
inactive: growth inhibition [1] -1.33% | growth inhibition [2] 0.015% | viability increase [3] -0.81% | viability [4] 96.4% | inhibition [5] 2.15% | RAM network inhibition [6] 3.45%

Cc1onc(-c2ccccc2)c1C(=O)Nc1ccc2c(C)cc(=O)oc2c1
inactive: growth inhibition [1] -3.97% | growth inhibition [2] -0.655% | viability increase [3] -2.9% | viability [4] 103% | inhibition [5] 3.31% | RAM network inhibition [6] 2.2%

CCS(=O)(=O)N1CCN(C(=O)c2cccs2)CC1
inactive: growth inhibition [1] -9.68% | growth inhibition [2] -12.3% | viability increase [3] -1.23% | viability [4] 100% | inhibition [5] 3.8% | RAM network inhibition [6] -0.05%

CCOc1c(Br)cc(C(N)=O)cc1OC
inactive: growth inhibition [1] 5.05% | growth inhibition [2] -3.4% | viability increase [3] -2.49% | viability [4] 101% | inhibition [5] 0.87% | RAM network inhibition [6] 2.56%

O=c1[nH]c(SCc2ccccc2Cl)nc2c1CCC2
inactive: growth inhibition [1] -4.46% | growth inhibition [2] -1.71% | viability increase [3] -2.17% | viability [4] 96.9% | inhibition [5] 1.91% | RAM network inhibition [6] 1.7%

O=C(c1ccc(CN2CCOCC2)cc1)N1CCC(Cc2ccccc2)CC1
inactive: growth inhibition [1] -5.94% | growth inhibition [2] -3.29% | viability increase [3] -0.71% | viability [4] 93.1% | inhibition [5] 1.29% | RAM network inhibition [6] 9.1%

O=C(NCC1CCCO1)C1CCCCN1S(=O)(=O)c1ccc(F)cc1 (stereo not given)
inactive: growth inhibition [1] -2.19% | growth inhibition [2] -9.73% | viability increase [3] -2.13% | viability [4] 102% | inhibition [5] 0.075% | RAM network inhibition [6] 1.44%

O=C(CSc1nc2c(c(=O)n1-c1ccc(Br)cc1)SCC2)NCc1ccco1
inactive: growth inhibition [1] -0.48% | growth inhibition [2] -1.07% | viability increase [3] -3.54% | viability [4] 77.4% | inhibition [5] 0.41% | RAM network inhibition [6] 5.24%

COC(=O)CNC(=O)Cn1cnc2sc(C)c(S(=O)(=O)N3CCC(C)CC3)c2c1=O
inactive: growth inhibition [1] -2.79% | growth inhibition [2] 12.7% | viability increase [3] -3.93% | viability [4] 99.2% | inhibition [5] 1.11% | RAM network inhibition [6] 0.37%

CCCCN1C(=O)C(O)(CC(=O)c2ccco2)c2cc(Br)ccc21 (stereo not given)
active: viability [4] 11.5%
inactive: growth inhibition [1] 2.79% | growth inhibition [2] 2.35% | viability increase [3] -6.26% | inhibition [5] -0.765% | RAM network inhibition [6] -1.34%

CCOc1cc(C2NC(=O)NC(C)=C2C(=O)OC(C)CC)cc(Br)c1O (stereo not given)
inactive: growth inhibition [1] -4.09% | growth inhibition [2] -10.5% | viability increase [3] -1.01% | viability [4] 91.2% | inhibition [5] 2.17% | RAM network inhibition [6] 2.16%

O=C(O)CNS(=O)(=O)c1ccc(F)cc1
inactive: growth inhibition [1] -6.07% | growth inhibition [2] -7.54% | viability increase [3] -0.77% | viability [4] 94.4% | inhibition [5] 2.21% | RAM network inhibition [6] 0.32%

CCC(C)C1C(C#N)=C(N)Oc2n[nH]c(C)c21 (stereo not given)
inactive: growth inhibition [1] -0.17% | growth inhibition [2] 7.77% | viability increase [3] -7.71% | viability [4] 62.9% | inhibition [5] 0.79% | RAM network inhibition [6] 6.1%

CCOC(=O)COc1cccc2c(=O)n(CC(=O)NCc3ccc4c(c3)OCO4)ccc12
inactive: growth inhibition [1] -18.3% | growth inhibition [2] -15.8% | viability increase [3] -5.67% | inhibition [5] 3.72% | RAM network inhibition [6] 6.61%
active: viability [4] 27.3%

Cc1cccc(NC(=O)CS(=O)(=O)c2cn(C)c3ccccc23)c1C
inactive: growth inhibition [1] -8.09% | growth inhibition [2] -5.75% | viability increase [3] -3.27% | viability [4] 96.5% | inhibition [5] 1.46% | RAM network inhibition [6] 3.02%

COc1cc(NC(=O)C2CC2)c(C(=O)O)cc1OC
inactive: growth inhibition [1] -3.4% | growth inhibition [2] 7.62% | viability increase [3] -2.58% | viability [4] 100% | inhibition [5] 1.68% | RAM network inhibition [6] -0.36%

O=C(NCc1ccco1)c1ccc(CN2CCOCC2)cc1
inactive: growth inhibition [1] -5.32% | growth inhibition [2] 1.69% | viability increase [3] -3.13% | viability [4] 105% | inhibition [5] 2.41% | RAM network inhibition [6] 2.2%

CC(=O)NCCOC(=O)Nc1ccncc1
inactive: growth inhibition [1] 4.58% | growth inhibition [2] -5.27% | viability increase [3] -0.91% | viability [4] 99.1% | inhibition [5] 1.32% | RAM network inhibition [6] 3.18%

O=S(=O)(Cc1ccccc1)N1CCc2ccccc2C1
inactive: growth inhibition [1] 2.65% | growth inhibition [2] -4.61% | viability increase [3] -0.66% | viability [4] 95.8% | inhibition [5] 3.92% | RAM network inhibition [6] 6.16%

CCOCCCNC(=O)C(c1ccc(Cl)cc1)N1CCC2(CC1)OCCO2 (stereo not given)
inactive: growth inhibition [1] -11.4% | growth inhibition [2] -20.9% | viability increase [3] -1.08% | viability [4] 98% | inhibition [5] 1.17% | RAM network inhibition [6] 1.59%

Cc1csc(SCC(=O)c2ccc(S(=O)(=O)N3CCOCC3)cc2)n1
inactive: growth inhibition [1] 0.36% | growth inhibition [2] 21.8% | viability increase [3] -3.72% | viability [4] 98.2% | inhibition [5] 0.265% | RAM network inhibition [6] 7.03%

CCOC(=O)c1c(O)c2c(n(Cc3ccco3)c1=O)CCCC2
inactive: growth inhibition [1] -8.59% | growth inhibition [2] 4.38% | viability increase [3] -0.86% | viability [4] 102% | inhibition [5] -0.075% | RAM network inhibition [6] -1.18%

COc1ccc(NC(=O)c2oc3ccccc3c2C)c(OC)c1
inactive: growth inhibition [1] -7.12% | growth inhibition [2] -1.27% | viability increase [3] -3.83% | viability [4] 96.1% | inhibition [5] 0.97% | RAM network inhibition [6] 7.99%

CCOC(=O)N1CCc2c(sc(NC(=O)c3ccc(Cl)s3)c2C(N)=O)C1
inactive: growth inhibition [1] -0.755% | growth inhibition [2] 5.5% | viability increase [3] -2.73% | viability [4] 40% | inhibition [5] 0.53% | RAM network inhibition [6] -0.87%

CCCC(=O)Nc1cccc(C(=O)Nc2nccs2)c1
inactive: growth inhibition [1] -9.54% | growth inhibition [2] 0.885% | viability increase [3] 0.65% | viability [4] 102% | inhibition [5] 0.285% | RAM network inhibition [6] 0.41%

Cc1ccc(S(=O)(=O)N(CC(=O)N2CCOCC2)C2CCCCC2)cc1
inactive: growth inhibition [1] -7.12% | growth inhibition [2] -1.69% | viability increase [3] -2.71% | viability [4] 103% | inhibition [5] 1.29% | RAM network inhibition [6] 1.99%

CCSc1nc2ccccc2n1CC(=O)N1CCOCC1
inactive: growth inhibition [1] -4.23% | growth inhibition [2] 1.08% | viability increase [3] -3.2% | viability [4] 92.4% | inhibition [5] 0.915% | RAM network inhibition [6] 0.98%

COc1ccc(N(CC(=O)NCc2ccco2)S(C)(=O)=O)cc1Cl
inactive: growth inhibition [1] -14.3% | growth inhibition [2] -4.89% | viability increase [3] -3.2% | viability [4] 91.7% | inhibition [5] 2.38% | RAM network inhibition [6] 6.11%

CCn1c(=O)c2c3c(sc2n2c(SCc4ccc(F)cc4)nnc12)CCCC3
inactive: growth inhibition [1] -17.7% | growth inhibition [2] -16.7% | viability increase [3] -7.59% | inhibition [5] 2.28% | RAM network inhibition [6] 3.4%
active: viability [4] 25.7%
